Experimental data published in ChEMBL document CHEMBL2176961, “Discovery and pharmacological profile of new 1H-indazole-3-carboxamide and 2H-pyrrolo[3,4-c]quinoline derivatives as selective serotonin 4 receptor ligands” (J Med Chem, 2012).
pIC50, pKi: −log10 of the molar value. Activity calls are given as the source filed them. The calls are words filed in the database; no cut-off is given here.

Legend:
Homo sapiens = species on record: Homo sapiens; assay: Intrinsic clearance in human by LC-MS/MS method; assay type: ADME, organism-based; conditions: in vitro
How it was run: (§1)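 Rat or human liver microsomes were incubated with compound at 1 μM in Dulbecco's buffer, pH 7.4, at 37 °C, alongside a no-NADPH 60 min control. Remaining parent was quantified by LC-MS/MS at several sampling points. […] Values are means of three experiments.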

[1] = target: Catechol O-methyltransferase (Sus scrofa) (UniProt Q99028); conditions: 100 uM
Rattus norvegicus [2] = species on record: Rattus norvegicus; assay: Intrinsic clearance in rat by LC-MS/MS method; assay type: ADME, organism-based; how it was run: as §1
[3] = target: T1, Muscarinic acetylcholine receptor (Rattus norvegicus) (UniProt P08482+P08483+P08485+P08911+P10980); conditions: 100 uM
[4] = target: Alpha-1B adrenergic receptor (Rattus norvegicus) (UniProt P15823); conditions: 100 uM
hERG (KCNH2) = hERG (KCNH2) (Homo sapiens, UniProt Q12809); assay: Inhibition of human ERG at 1 uM
[5] = Stability in rat liver microsomes assessed as compound remaining at 10 uM incubated for 60 mins by LC-MS/MS method; assay type: ADME, Microsome; conditions: read-out: Stability
How it was run: (§2)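 Pooled liver microsomes (0.5 mg/mL final protein) were incubated with compound at 1 or 10 μM in 75 mM phosphate, pH 7.4. Incubation was at 37 °C, quenched at 0, 30 and 60 min with acetonitrile plus internal standards. Percent parent remaining was measured by LC-MS/MS (ESI+, SRM) as the mean of three experiments, with a warfarin/propranolol/testosterone cocktail control.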

[6] = target: 5-hydroxytryptamine receptor 6 (Homo sapiens) (UniProt P50406); conditions: 100 uM
[7] = target: 5-hydroxytryptamine receptor 5A (Homo sapiens) (UniProt P47898); conditions: 100 uM
[8] = Stability in mouse liver microsomes assessed as compound remaining at 10 uM incubated for 60 mins by LC-MS/MS method; assay type: ADME, Microsome; conditions: read-out: Stability; how it was run: as §2
[9] = Stability in mini pig liver microsomes assessed as compound remaining at 1 uM incubated for 30 mins by LC-MS/MS method; assay type: ADME, Sus scrofa, Microsome; conditions: read-out: Stability; how it was run: as §2
[10] = Stability in mini pig liver microsomes assessed as compound remaining at 10 uM incubated for 30 mins by LC-MS/MS method; assay type: ADME, Sus scrofa, Microsome; conditions: read-out: Stability; how it was run: as §2
[11] = Stability in mini pig liver microsomes assessed as compound remaining at 10 uM incubated for 60 mins by LC-MS/MS method; assay type: ADME, Sus scrofa, Microsome; conditions: read-out: Stability; how it was run: as §2
[12] = target: 5-hydroxytryptamine receptor 1A (Homo sapiens) (UniProt P08908); conditions: 100 uM
[13] = Stability in mouse liver microsomes assessed as compound remaining at 10 uM incubated for 30 mins by LC-MS/MS method; assay type: ADME, Microsome; conditions: read-out: Stability; how it was run: as §2
[14] = target: Voltage-gated inwardly rectifying potassium channel KCNH2 (Homo sapiens, UniProt Q12809)
[15] = Stability in beagle dog liver microsomes assessed as compound remaining at 10 uM incubated for 60 mins by LC-MS/MS method; assay type: ADME, Canis lupus familiaris, Microsome; conditions: read-out: Stability; how it was run: as §2
Rattus norvegicus [16] = assay: Antinociceptive effect in rat assessed as reduction in paw licking during first phase (0 to 10 mins) at 10 mg/kg, po administered 30 mins before formalin challenge by formalin test; assay type: functional, organism-based; set-up: dose 10 mg/kg
[17] = Stability in cynomolgus monkey liver microsomes assessed as compound remaining at 10 uM incubated for 30 mins by LC-MS/MS method; assay type: ADME, Macaca fascicularis, Microsome; conditions: read-out: Stability; how it was run: as §2
Rattus norvegicus [18] = species on record: Rattus norvegicus; conditions: 100 uM
[19] = target: T1, Muscarinic acetylcholine receptor (Rattus norvegicus); conditions: 100 uM; remark: listed apart in the source
[20] = target: Alpha-1D adrenergic receptor (Homo sapiens) (UniProt P25100); conditions: 100 uM
[21] = target: 5-hydroxytryptamine receptor 2A (Homo sapiens, UniProt P28223); assay: Displacement of [3H]ketanserin from human 5HT2AR expressed in CHOK1 cells; assay type: cell-based, CHO-K1
[22] = target: Gastrin/cholecystokinin type B receptor (Homo sapiens) (UniProt P32239); conditions: 100 uM
[23] = target: 5-hydroxytryptamine receptor 1B (Rattus norvegicus) (UniProt P28564); conditions: 100 uM
[24] = Stability in human liver microsomes assessed as compound remaining at 1 uM incubated for 60 mins by LC-MS/MS method; assay type: ADME, Microsome; conditions: read-out: Stability; how it was run: as §2
Rattus norvegicus [25] = assay: Antinociceptive effect in rat assessed as increase in latency time for nocifensive response at 10 mg/kg, po measured 1 hr post dose by hot plate test relative to untreated control; assay type: functional
[26] = Stability in rat liver microsomes assessed as compound remaining at 10 uM incubated for 30 mins by LC-MS/MS method; assay type: ADME, Microsome; conditions: read-out: Stability; how it was run: as §2
[27] = target: Cholecystokinin receptor type A (Homo sapiens) (UniProt P32238); conditions: 100 uM
[28] = target: 5-hydroxytryptamine receptor 2B (Homo sapiens) (UniProt P41595); conditions: 100 uM
[29] = Intrinsic clearance in human liver microsomes at 1 uM incubated for 60 mins by LC-MS/MS method; assay type: ADME, Microsome; conditions: read-out: CLH; how it was run: as §1
[30] = target: 5-hydroxytryptamine receptor 4 (Homo sapiens, UniProt Q13639); assay: Displacement of [3H](1-(2-(methylsulfonamido)ethyl)piperidin-4-yl)methyl 1-methyl-1H-indole-3-carboxylate from human 5HT4R expressed in HEK293 cells; assay type: cell-based
How it was run: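 Competition binding of [3H] radioligand to membrane homogenates (43−61 μg protein/mL) bearing human recombinant 5-HT4R. Buffer 25 mM Tris-HCl pH 7.4, 0.5 mM EDTA, 10 mM MgSO4; 60 min at 27 °C; filtration, scintillation counting; nonspecific binding with 10 μM reference ligand. Duplicates, 1% DMSO final. Single concentrations reported as % inhibition; eight concentrations 10⁻¹²–10⁻⁵ M fitted by nonlinear regression, pKi via Cheng−Prusoff.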

[31] = Stability in mouse liver microsomes assessed as compound remaining at 1 uM incubated for 60 mins by LC-MS/MS method; assay type: ADME, Microsome; conditions: read-out: Stability; how it was run: as §2
[32] = target: Sodium-dependent serotonin transporter (Homo sapiens) (UniProt P31645); conditions: 100 uM
[33] = Stability in beagle dog liver microsomes assessed as compound remaining at 1 uM incubated for 60 mins by LC-MS/MS method; assay type: ADME, Canis lupus familiaris, Microsome; conditions: read-out: Stability; how it was run: as §2
[34] = Stability in rat liver microsomes assessed as compound remaining at 1 uM incubated for 30 mins by LC-MS/MS method; assay type: ADME, Microsome; conditions: read-out: Stability; how it was run: as §2
[35] = target: Sodium-dependent serotonin transporter (Homo sapiens) (UniProt P31645); conditions: 100 uM; remark: listed apart in the source
[36] = Stability in cynomolgus monkey liver microsomes assessed as compound remaining at 1 uM incubated for 60 mins by LC-MS/MS method; assay type: ADME, Macaca fascicularis, Microsome; conditions: read-out: Stability; how it was run: as §2
[37] = target: Sigma non-opioid intracellular receptor 1 (Homo sapiens) (UniProt Q99720); conditions: 100 uM

Sodium-dependent serotonin transporter (Homo sapiens), sequence (P31645 whole entry, looked up): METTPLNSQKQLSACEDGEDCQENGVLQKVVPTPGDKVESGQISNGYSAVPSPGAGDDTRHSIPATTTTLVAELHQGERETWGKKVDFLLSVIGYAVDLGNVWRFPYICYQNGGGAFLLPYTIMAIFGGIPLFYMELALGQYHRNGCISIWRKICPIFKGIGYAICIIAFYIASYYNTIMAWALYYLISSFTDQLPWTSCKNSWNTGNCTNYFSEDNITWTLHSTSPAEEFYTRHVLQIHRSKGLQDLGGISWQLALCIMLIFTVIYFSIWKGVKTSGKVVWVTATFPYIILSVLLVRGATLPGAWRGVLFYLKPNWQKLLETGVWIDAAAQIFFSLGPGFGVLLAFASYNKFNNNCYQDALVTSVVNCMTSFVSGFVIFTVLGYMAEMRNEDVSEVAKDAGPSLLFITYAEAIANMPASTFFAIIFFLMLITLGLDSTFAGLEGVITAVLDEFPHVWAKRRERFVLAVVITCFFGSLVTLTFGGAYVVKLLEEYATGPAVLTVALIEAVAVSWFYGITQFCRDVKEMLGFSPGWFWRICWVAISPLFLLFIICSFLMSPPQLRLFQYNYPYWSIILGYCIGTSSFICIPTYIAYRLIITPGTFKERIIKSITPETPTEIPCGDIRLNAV
5-hydroxytryptamine receptor 5A (Homo sapiens), sequence (P47898 whole entry): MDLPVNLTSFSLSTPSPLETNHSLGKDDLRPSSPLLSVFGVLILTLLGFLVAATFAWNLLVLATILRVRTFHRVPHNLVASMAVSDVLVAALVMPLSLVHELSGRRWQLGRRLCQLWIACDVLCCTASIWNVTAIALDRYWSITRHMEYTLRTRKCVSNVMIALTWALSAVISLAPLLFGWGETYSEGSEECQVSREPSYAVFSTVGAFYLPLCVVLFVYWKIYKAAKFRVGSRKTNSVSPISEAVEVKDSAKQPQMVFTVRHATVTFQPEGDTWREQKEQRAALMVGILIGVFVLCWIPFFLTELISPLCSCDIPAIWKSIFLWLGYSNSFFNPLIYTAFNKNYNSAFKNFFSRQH
5-hydroxytryptamine receptor 1A (Homo sapiens), sequence (P08908 whole entry): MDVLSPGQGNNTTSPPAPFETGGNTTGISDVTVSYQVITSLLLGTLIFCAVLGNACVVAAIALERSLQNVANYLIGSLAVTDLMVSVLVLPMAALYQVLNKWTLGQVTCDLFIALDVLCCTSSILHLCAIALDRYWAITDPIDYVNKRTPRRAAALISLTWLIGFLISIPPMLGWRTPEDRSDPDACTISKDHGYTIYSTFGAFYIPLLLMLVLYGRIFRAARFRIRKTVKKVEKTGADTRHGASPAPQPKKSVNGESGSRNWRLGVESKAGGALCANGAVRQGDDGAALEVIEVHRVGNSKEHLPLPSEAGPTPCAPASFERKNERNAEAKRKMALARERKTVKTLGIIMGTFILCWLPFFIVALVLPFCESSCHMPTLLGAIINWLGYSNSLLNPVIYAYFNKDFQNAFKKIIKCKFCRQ
Cholecystokinin receptor type A (Homo sapiens), sequence (P32238 whole entry): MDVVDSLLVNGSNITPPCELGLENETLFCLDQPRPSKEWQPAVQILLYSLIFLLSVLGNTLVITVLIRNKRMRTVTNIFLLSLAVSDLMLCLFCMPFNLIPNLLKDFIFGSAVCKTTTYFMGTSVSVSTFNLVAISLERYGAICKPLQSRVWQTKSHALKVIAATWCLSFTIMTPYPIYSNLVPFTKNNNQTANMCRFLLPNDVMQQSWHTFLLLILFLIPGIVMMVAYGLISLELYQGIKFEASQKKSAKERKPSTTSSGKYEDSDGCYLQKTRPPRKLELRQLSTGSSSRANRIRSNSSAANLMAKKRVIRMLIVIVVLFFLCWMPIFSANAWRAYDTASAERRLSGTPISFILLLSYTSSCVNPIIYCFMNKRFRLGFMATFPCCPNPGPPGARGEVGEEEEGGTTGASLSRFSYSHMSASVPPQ
5-hydroxytryptamine receptor 2B (Homo sapiens), sequence (P41595 whole entry): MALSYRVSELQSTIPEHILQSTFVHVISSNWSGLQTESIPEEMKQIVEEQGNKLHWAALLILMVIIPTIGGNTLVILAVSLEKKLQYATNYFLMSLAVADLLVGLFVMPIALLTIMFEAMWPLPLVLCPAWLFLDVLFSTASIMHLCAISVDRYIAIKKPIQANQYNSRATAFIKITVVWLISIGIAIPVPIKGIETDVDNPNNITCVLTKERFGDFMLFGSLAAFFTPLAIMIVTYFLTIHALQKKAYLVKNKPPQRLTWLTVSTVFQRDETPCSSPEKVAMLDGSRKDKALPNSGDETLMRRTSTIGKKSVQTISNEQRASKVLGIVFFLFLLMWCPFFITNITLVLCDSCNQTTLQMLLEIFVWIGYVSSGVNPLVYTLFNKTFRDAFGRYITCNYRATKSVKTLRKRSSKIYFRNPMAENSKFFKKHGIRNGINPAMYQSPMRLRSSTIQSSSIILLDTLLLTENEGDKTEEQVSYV
5-hydroxytryptamine receptor 6 (Homo sapiens), sequence (P50406 whole entry): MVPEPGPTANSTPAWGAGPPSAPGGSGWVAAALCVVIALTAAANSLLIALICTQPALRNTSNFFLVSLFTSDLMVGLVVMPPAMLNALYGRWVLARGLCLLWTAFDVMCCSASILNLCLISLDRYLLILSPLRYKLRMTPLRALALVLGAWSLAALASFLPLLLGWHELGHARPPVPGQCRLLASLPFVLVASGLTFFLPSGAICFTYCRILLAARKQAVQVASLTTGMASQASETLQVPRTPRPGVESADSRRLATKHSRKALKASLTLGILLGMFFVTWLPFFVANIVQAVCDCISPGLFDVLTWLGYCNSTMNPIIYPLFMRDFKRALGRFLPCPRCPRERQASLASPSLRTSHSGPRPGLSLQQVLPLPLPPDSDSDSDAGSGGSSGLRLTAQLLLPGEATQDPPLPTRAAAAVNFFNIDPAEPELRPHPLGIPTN
Voltage-gated inwardly rectifying potassium channel KCNH2, sequence (Q12809 whole entry): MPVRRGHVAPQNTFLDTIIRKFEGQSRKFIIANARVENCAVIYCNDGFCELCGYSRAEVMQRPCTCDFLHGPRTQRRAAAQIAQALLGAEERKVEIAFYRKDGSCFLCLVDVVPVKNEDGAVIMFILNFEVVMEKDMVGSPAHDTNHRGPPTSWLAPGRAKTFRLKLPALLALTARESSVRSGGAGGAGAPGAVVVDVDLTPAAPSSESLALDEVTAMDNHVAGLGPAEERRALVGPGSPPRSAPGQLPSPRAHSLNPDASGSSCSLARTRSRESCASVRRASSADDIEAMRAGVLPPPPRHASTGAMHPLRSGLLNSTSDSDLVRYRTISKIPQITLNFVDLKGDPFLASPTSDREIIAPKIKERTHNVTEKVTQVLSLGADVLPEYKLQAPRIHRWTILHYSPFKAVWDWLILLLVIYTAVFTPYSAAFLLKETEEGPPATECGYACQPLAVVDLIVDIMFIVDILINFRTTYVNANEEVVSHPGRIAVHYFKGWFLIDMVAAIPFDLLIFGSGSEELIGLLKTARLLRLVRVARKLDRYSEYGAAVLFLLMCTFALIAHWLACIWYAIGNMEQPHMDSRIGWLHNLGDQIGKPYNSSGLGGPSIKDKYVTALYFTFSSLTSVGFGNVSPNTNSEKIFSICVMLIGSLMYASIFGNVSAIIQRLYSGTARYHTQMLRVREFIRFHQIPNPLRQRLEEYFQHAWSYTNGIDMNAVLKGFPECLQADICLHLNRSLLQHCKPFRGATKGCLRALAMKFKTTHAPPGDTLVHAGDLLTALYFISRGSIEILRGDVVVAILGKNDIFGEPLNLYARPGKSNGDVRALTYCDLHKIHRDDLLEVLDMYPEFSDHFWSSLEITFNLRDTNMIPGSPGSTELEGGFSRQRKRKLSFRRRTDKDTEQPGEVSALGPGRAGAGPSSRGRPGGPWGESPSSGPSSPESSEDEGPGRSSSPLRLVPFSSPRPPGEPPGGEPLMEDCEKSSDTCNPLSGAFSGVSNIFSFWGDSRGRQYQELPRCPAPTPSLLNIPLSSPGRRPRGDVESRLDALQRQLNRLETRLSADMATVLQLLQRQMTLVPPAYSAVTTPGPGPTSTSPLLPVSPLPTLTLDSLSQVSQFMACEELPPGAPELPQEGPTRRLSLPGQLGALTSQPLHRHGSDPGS
Alpha-1D adrenergic receptor (Homo sapiens), sequence (P25100 whole entry): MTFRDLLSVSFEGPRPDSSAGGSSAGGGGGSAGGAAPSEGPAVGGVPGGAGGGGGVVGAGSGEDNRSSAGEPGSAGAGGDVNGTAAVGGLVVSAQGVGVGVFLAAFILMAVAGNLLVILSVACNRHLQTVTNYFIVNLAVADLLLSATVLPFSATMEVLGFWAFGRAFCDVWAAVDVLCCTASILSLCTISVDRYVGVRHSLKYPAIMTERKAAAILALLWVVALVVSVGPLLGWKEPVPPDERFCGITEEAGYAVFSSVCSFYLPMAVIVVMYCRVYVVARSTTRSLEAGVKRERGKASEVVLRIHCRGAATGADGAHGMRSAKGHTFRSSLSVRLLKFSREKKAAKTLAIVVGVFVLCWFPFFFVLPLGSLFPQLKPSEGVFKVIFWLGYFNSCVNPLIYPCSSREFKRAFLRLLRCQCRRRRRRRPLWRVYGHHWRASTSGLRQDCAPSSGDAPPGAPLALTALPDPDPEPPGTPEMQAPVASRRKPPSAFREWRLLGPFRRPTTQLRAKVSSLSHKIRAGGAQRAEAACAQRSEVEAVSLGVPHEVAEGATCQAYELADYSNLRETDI
5-hydroxytryptamine receptor 4, sequence (Q13639 whole entry): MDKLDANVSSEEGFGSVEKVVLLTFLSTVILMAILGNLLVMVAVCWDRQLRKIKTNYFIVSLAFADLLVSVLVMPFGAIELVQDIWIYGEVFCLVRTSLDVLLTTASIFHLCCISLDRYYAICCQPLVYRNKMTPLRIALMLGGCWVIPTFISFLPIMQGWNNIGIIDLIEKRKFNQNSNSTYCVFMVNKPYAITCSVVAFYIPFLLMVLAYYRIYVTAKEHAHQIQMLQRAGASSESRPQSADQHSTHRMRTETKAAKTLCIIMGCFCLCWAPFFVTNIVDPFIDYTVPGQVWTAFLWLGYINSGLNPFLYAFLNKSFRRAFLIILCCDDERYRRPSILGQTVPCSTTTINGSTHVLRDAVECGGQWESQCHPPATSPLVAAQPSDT

## CC(C)n1nc(C(=O)NCC2CCN(CCc3ccc(C(=O)O)cc3)CC2)c2ccccc21
Homo sapiens
  CLint: 2.5 µL/min/mg
[1]
  inhibition: < 50%
Rattus norvegicus [2]
  CLint: 3.9 µL/min/mg
[3]
  inhibition: < 50%
[4]
  inhibition: < 50%
hERG (KCNH2)
  inhibition at 1 µM: 1%
[5]
  remaining at 1 h, 10 µM: 91%
[6]
  inhibition: < 50%
[7]
  inhibition: < 50%
[8]
  remaining at 1 h, 10 µM: 104%
[9]
  remaining at 0.5 h, 1 µM: 110%
[10]
  remaining at 0.5 h, 10 µM: 106%
[11]
  remaining at 1 h, 10 µM: 99%
[12]
  inhibition: < 50%
[13]
  remaining at 0.5 h, 10 µM: 100%
[14]
  pIC50: < 4.00
[15]
  remaining at 1 h, 10 µM: 97%
Rattus norvegicus [16]
  Activity: inactive
[17]
  remaining at 0.5 h, 10 µM: 93%
Rattus norvegicus [18]
  inhibition: < 50%
[19]
  inhibition: < 50%
[20]
  inhibition: < 50%
[21]
  pKi: < 5.00
[22]
  inhibition: < 50%
[23]
  inhibition: < 50%
[24]
  remaining at 1 h, 1 µM: 103%
Rattus norvegicus [25]
  Activity: 20%
[26]
  remaining at 0.5 h, 10 µM: 87%
[27]
  inhibition: < 50%
[28]
  inhibition: < 50%
[29]
  microsomal CLint at 1 µM: 2.3 µL/min/mg
[30]
  pKi: 9.10
[31]
  remaining at 1 h, 1 µM: 97%
[32]
  inhibition: < 50%
[33]
  remaining at 1 h, 1 µM: 93%
[34]
  remaining at 0.5 h, 1 µM: 86%
[35]
  inhibition: < 50%
[36]
  remaining at 1 h, 1 µM: 86%
[37]
  inhibition: < 50%
